The text below walks through data of PubChem BioAssay.

The viability is a read-out of living cells in per cent, often relative to untreated cells. As usually defined, the inhibition is the relative decrease from the control value, in per cent.

The nature of test [1]: S. cerevisiae growth inhibition in permissive medium (OD615), pilot counter-assay for S. cerevisiae lifespan shortening project, permissive growth control (AID 705;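 active means growth inhibition above 25% in both replicates, a cutoff set 3 SD above the mean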). The following applies: OD615, 24 h, at 10 µM, stronger effect = higher value. The method in brief:
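Test system: Saccharomyces cerevisiae strain carrying genetically modified DeaD replicative-lifespan system; buffer or medium: SC raffinose/galactose permissive medium; dosing: one dose 10 µM, DMSO 0.25% final; times: 24 h exposure, 30 °C; measured by: OD at 615 nm; read-out basis: growth inhibition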

Test [2] can be described thus: S. cerevisiae growth inhibition in restrictive medium, OD615, pilot screen, restrictive growth control, yeast lifespan reduction project (AID 706;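 active means growth inhibition above a set limit, 3 SD over mean compound inhibition, in both replicates, cut at about 43% in these data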;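 further: modified DeaD lifespan yeast strain shifted to restrictive glucose medium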). The following applies: OD615, 48 h, at 10 µM, stronger effect = higher value. An outline of the steps: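 material = engineered S. cerevisiae DeaD strain | buffer or medium = glucose-based CSMM-D restrictive medium | dosing = one concentration, 10 µM final, 0.25% DMSO | schedule = 4 h pre-growth plus 48 h compound exposure, 30 °C | detection = OD615 absorbance reading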

Test [3] can be described thus: doxorubicin toxicity protection in MRP-1 cells – H69AR cells, CellTiter-Glo, duplicate, MRP-1 activator project, pilot screen (AID 807;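 active means viability increase at or above a cutoff of the median across tested compounds plus 3 SD, cut at about 8.5% in these data, passing the limit was not always enough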;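 further: compound pretreatment 18-22 h then 72 h combined with doxorubicin; 0% = doxorubicin alone and 100% = vehicle without doxorubicin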). The note with it: H69AR viability with doxorubicin, CellTiter-Glo luminescence; at 10 µM; stronger effect = higher value. A general note: Cellular ATP, detected with luciferase, serves as a proxy for viable cell number.
Test [4] in a line: viability of HCT116 without oncogenic beta-catenin – human colon tumor cells, pilot screen (AID 823;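 active means cell viability at or below a set limit in both duplicate runs, the limit being the all-compound median minus 4 SD, cut at about 23% in these data, passing the limit was not always enough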;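 further: 0% = wells killed by 20 µM Hyamine and 100% = untreated DMSO cell wells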). The note with it: HCT116 beta-catenin knockout viability, CellTiter-Glo, 60 h; at 10 µM; stronger effect = lower value.
Test [5] in a line: viability of PTEN-null HCT116 cells – cell-based, HCT116 clonal line, CellTiter-Glo, pilot screen (AID 824;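 active means viability at or below 27.92% in each of two runs, the all-compound median minus 4 SD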;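 further: 0% = 20 µM Hyamine control and 100% = vehicle cell control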). The note with it: HCT116 PTEN-deleted viability, 60 h, at 10 µM, stronger effect = lower value.
Test [6] in a line: RAM pathway blockade in budding yeast – dse1pr::URA3 reporter, 5-FOA selection, pilot screen (AID 869;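 active means inhibition over a set limit, the all-compound mean plus 3 SD, in both replicate runs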;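 further: 0% = DMSO wells with no growth and 100% = 10 µM 1-NA-PP1 with full growth; RAM network block rescues cells from 5-FOA so hits raise OD615 growth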). The following applies: S. cerevisiae dse1pr::URA3 5-FOA growth, OD615, 2 d; at 10 µM; stronger effect = higher value; strain carries analog-sensitive mutant Cbk1 kinase.
A short description of test [7]: RAM signaling pathway blockade in yeast – S. cerevisiae, Pdr1DBD-CYC8 efflux-inhibited sensitized strain, primary screen (AID 1298).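 Further: 0% = DMSO untreated cells without growth and 100% = 10 µM 1-NA-PP1 full growth; higher means more yeast growth rescued from 5-FOA killing.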 The note with it: S. cerevisiae cbk1-as DSE1-URA3 strain, 5-FOA growth OD615, 2 d; at 50 µM; stronger effect = higher value.

Structures are written as SMILES. Values without a mark were called inactive. Results filed as inconclusive are left out. Calls of active or inactive are those of the source.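 How the source made its calls, unless noted: active means RAM network inhibition above 8.4% in each of two replicates, 3 SD over the compound average; inconclusive means above 8.4% inhibition in only one replicate; inactive means 8.4% inhibition or less in each replicate.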

For the compound `CC1CCN(S(=O)(=O)c2ccc3c(c2)oc(=O)n3CC(=O)NCc2ccc3c(c2)OCO3)CC1`, the figures for the growth inhibition in test [1] and in test [2] were -1.64% and -15.8%, respectively. Further, the viability increase in test [3] is 4.02%. For the same compound, the viability was 81.4% in test [4] and 76.7% in test [5]. Also, the inhibition in test [6] is 3.27%. For the same compound, in test [7], the RAM network inhibition was 2.06%.
Take `COc1ccc(C(=O)Nc2ccccc2C(=O)NCCCn2ccnc2)cc1`: the growth inhibition was -1.82% in test [1] and -2.64% in test [2]. Further, the viability increase in test [3] is -0.82%. For the same compound, the results for the viability in test [4] and in test [5] were 95.1% and 92.9%, respectively. In test [6], the inhibition was 0.715%. Moreover, the RAM network inhibition in test [7] was 2.86%.
Take `CCOC(=O)C1CCN(C(c2cccs2)c2sc3nc(C)nn3c2O)CC1` (stereo not drawn): the figures for the growth inhibition in test [1] and in test [2] were -2.81% and -7.96%, respectively. In addition, in test [3], the viability increase is -0.58%. The viability was 105% in test [4] and 99.3% in test [5]. In addition, in test [6], the inhibition was 0.905%. In addition, the RAM network inhibition in test [7] was 3.86%.
Turning to `Cc1cc2cc(CNC(=O)Cc3cccs3)ccc2n1C`, the growth inhibition is -14.6% in test [1] and 3.17% in test [2]. The viability increase in test [3] is -4.96%. Moreover, the viability in test [4] is 74.9%; in test [5], 69%. The inhibition in test [6] was 3.38%. Also, the RAM network inhibition in test [7] is 8.91%.
`c1ccc(-c2nnc(-c3ccccn3)nn2)nc1`: the values for the growth inhibition in test [1] and in test [2] were 34.5% (active) and 88.1% (active), respectively. Besides, the viability increase in test [3] was 0.07%. Moreover, the viability in test [4] is 68.2%; in test [5], 83%. Also, in test [6], the inhibition was -0.025%. Also, the RAM network inhibition in test [7] is -3%.
On to `CC(=O)c1ccc(NC(=O)C2CCC(C)(C(=O)O)C2(C)C)cc1` (stereo not drawn), for which the growth inhibition is -7.29% in test [1] and -11.9% in test [2]. Further, the viability increase in test [3] is -0.27%. For the same compound, the viability in test [4] is 97.9%; in test [5] it was 106%. Moreover, the inhibition in test [6] was 2.73%. In test [7], the RAM network inhibition is 3.04%.
For the compound `Nc1nonc1-n1nncc1-c1ccccc1`, the growth inhibition in test [1] was -8.35%; in test [2], -13.6%. In addition, the viability increase in test [3] is -1.04%. The viability was 92.4% in test [4] and 96.7% in test [5]. Besides, the inhibition in test [6] is 1.67%. Besides, the RAM network inhibition in test [7] was 1.25%.
Take `COC(=O)c1cc(OC)c(OC)cc1NC(=O)c1c(-c2ccccc2Cl)noc1C`: the growth inhibition was 5.77% in test [1] and -2.39% in test [2]. In addition, in test [3], the viability increase was -5.69%. For the same compound, the viability in test [4] was 66.3%; in test [5], 60.2%. For the same compound, in test [6], the inhibition was 1.68%. For the same compound, the RAM network inhibition in test [7] is 4.85%.
With `O=C(CCSc1ccccc1)Nc1nnc(-c2ccccc2)o1`, the growth inhibition in test [1] is -0.38%; in test [2], 3.81%. Further, in test [3], the viability increase was -3.73%. The results for the viability in test [4] and in test [5] were 98.9% and 103%, respectively. Further, the inhibition in test [6] is 0.27%. Further, the RAM network inhibition in test [7] was 2.5%.
As for `COc1ccc(C2C(C(=O)N3CCN(c4ccc(OC)cc4)CC3)c3ccccc3C(=O)N2C)cc1` (stereo not drawn), the figures for the growth inhibition in test [1] and in test [2] were 1.52% and -0.315%, respectively. For the same compound, the viability increase in test [3] was -0.98%. Further, the viability in test [4] is 60.6%; in test [5] it was 61.9%. The inhibition in test [6] is 0.215%. Besides, in test [7], the RAM network inhibition is 0.86%.
`Cc1cc(C)n(-c2nncc(-c3ccccc3)n2)n1`: the figures for the growth inhibition in test [1] and in test [2] were 14% and 34.6%, respectively. In addition, in test [3], the viability increase is -2.22%. Further, the viability in test [4] was 98.9%; in test [5], 95.6%. In test [6], the inhibition was 1.86%. In test [7], the RAM network inhibition is 0.92%.
Regarding `O=C(c1ccccc1)c1cccc(NC(=O)c2ccco2)c1`, the figures for the growth inhibition in test [1] and in test [2] were -8.52% and -5.33%, respectively. In addition, the viability increase in test [3] is -3.35%. Besides, the results for the viability in test [4] and in test [5] were 92.5% and 96.3%, respectively. Besides, the inhibition in test [6] was -0.895%. In test [7], the RAM network inhibition is -0.72%.
Turning to `O=C(CCc1nc2ccccc2[nH]1)N1CCc2ccccc2C1`, the growth inhibition in test [1] was -11.6%; in test [2] it was -12.5%. In addition, in test [3], the viability increase is -1.86%. In addition, the viability in test [4] was 104%; in test [5] it was 94.8%. In addition, the inhibition in test [6] was 0.94%. The RAM network inhibition in test [7] is 1.76%.
As for `N#CC1=C2SCN(c3ccccc3)CN2C(=O)CC1c1c(Cl)cccc1Cl` (stereo not drawn), the growth inhibition was -3.85% in test [1] and 18.9% in test [2]. Moreover, the viability increase in test [3] is -7.7%. In addition, the viability in test [4] was 84.3%; in test [5] it was 93%. The inhibition in test [6] was 1.14%. The RAM network inhibition in test [7] was 4.42%.
As for `COc1ccc(C(=O)Nc2cc(-c3nn4c(C)nnc4s3)ccc2C)cc1`, the growth inhibition in test [1] was 8.96%; in test [2] it was 33.2%. In addition, the viability increase in test [3] was -5.02%. The viability in test [4] is 98.3%; in test [5], 88.2%. The inhibition in test [6] was 1.27%. For the same compound, in test [7], the RAM network inhibition is 2.75%.
For the compound `COc1cc(OC)cc(C(=O)OCn2nnc3ccccc3c2=O)c1`, the growth inhibition in test [1] was -9.62%; in test [2] it was -4.46%. Further, the viability increase in test [3] was -0.87%. For the same compound, the viability is 101% in test [4] and 96.1% in test [5]. For the same compound, the inhibition in test [6] was 1.33%. In test [7], the RAM network inhibition was 7.22%.
On to `COc1ccc(NC(=O)C(CC(=O)O)Cc2ccccc2)cc1` (stereo not drawn), for which the growth inhibition in test [1] is -17%; in test [2], -9.36%. Besides, the viability increase in test [3] is -0.09%. Further, the viability in test [4] was 102%; in test [5], 97.9%. For the same compound, the inhibition in test [6] is 1.62%. In addition, the RAM network inhibition in test [7] is 5.61%.
As for `Cn1c(=NC(=O)C2CC2)sc2cccc(F)c21`, the growth inhibition was -10.3% in test [1] and 8.25% in test [2]. Besides, the viability increase in test [3] is -4.82%. The values for the viability in test [4] and in test [5] were 88.3% and 89%, respectively. For the same compound, in test [6], the inhibition is 0.96%. Moreover, in test [7], the RAM network inhibition is 6.98%.
For the compound `O=C(Nc1ccncc1)c1ccc2c(c1)OCCO2`, the growth inhibition in test [1] was 1.55%; in test [2], -11.1%. In addition, the viability increase in test [3] is 0.93%. For the same compound, the viability in test [4] was 85.6%; in test [5], 84%. The inhibition in test [6] is 1.98%. Also, the RAM network inhibition in test [7] was 5.5%.
As to `Cc1cc(C)c(S(=O)(=O)N2CCN(C)CC2)c(C)c1`, the growth inhibition in test [1] was -9.57%; in test [2], -13.9%. Besides, the viability increase in test [3] was 1.1%. The viability in test [4] and in test [5] was 101% in each case. The inhibition in test [6] was 0.885%. In addition, the RAM network inhibition in test [7] was 1.78%.
As to `c1ccc2c(c1)CCCN2c1nc2ccccc2n2cnnc12`, the growth inhibition in test [1] was -6.12%; in test [2], -9.76%. The viability increase in test [3] was -6.44%. For the same compound, the results for the viability in test [4] and in test [5] were 91.2% and 83.3%, respectively. Besides, in test [6], the inhibition was 1.44%. Also, in test [7], the RAM network inhibition was 4.1%.
As to `O=C(Nc1ccc(S(=O)(=O)N2CCCCCC2)cc1)c1ccc(Br)o1`, the figures for the growth inhibition in test [1] and in test [2] were -4.67% and 0.21%, respectively. In addition, the viability increase in test [3] is -3.03%. The viability was 69.6% in test [4] and 59.7% in test [5]. Further, the inhibition in test [6] was 2.62%. Besides, the RAM network inhibition in test [7] is 5.05%.
In the case of `Cc1ccnc(N2C(=O)c3ccccc3C2Nc2ccccc2Cl)c1` (stereo not drawn), the growth inhibition in test [1] was -15.2%; in test [2], -17.5%. In addition, the viability increase in test [3] is 2.73%. Besides, the results for the viability in test [4] and in test [5] were 84.9% and 92.5%, respectively. Further, the inhibition in test [6] was 1.49%. Also, the RAM network inhibition in test [7] was 12.8%.
Regarding `Cn1c(CNC(=O)C(C)(C)C)nc2ccccc21`, the values for the growth inhibition in test [1] and in test [2] were -11.4% and -0.87%, respectively. Besides, the viability increase in test [3] is -3.97%. Also, the figures for the viability in test [4] and in test [5] were 101% and 93.1%, respectively. Also, in test [6], the inhibition was 1.8%. For the same compound, the RAM network inhibition in test [7] was 2.73%.
